Source: PubChem BioAssay
Only some compounds are listed: those with a hit (about 3.1% of all), similar ones and a draw of the others.
KCNK9 block: blocks the human KCNK9 two-pore domain potassium channel. Q9NPC2. HEK293 KCNK9, FluxOR thallium flux fluorescence; active compounds read low. B-score at 10 µM. 310,000 compounds, 1.2% hits;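 active = ratio B-score over 3 SD below the library mean, with starting fluorescence within 5 SD of its mean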;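 note: negative B-score means less thallium flux so channel inhibition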
KCNQ1 block: human KCNQ1 channel inhibition; 310,000 compounds, 1.3% hits; CHO-K1 KCNQ1, FluxOR thallium flux fluorescence; active compounds read high; B-score at 10 µM;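 active = compounds whose thallium flux B-score, printed positive for inhibition, exceeds three library SD while starting fluorescence stays within three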;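 note: channel opened by potassium depolarization with thallium stimulus after 20 min compound exposure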
hERG rescue: compounds protecting human hERG from proarrhythmic drug block | CHO-hERG, FluxOR thallium flux, dofetilide IC70 present | Q12809 | activation (rescue from dofetilide block), less the hit threshold, % at 10 µM | 310,000 compounds, 0.51% hits;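 active = activation above the mean of controls blocked by dofetilide plus 5 SD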;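 note: thallium influx through hERG after potassium depolarization seen as dye fluorescence rise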
KCNQ1 pot: potentiates or activates the human KCNQ1 potassium channel; CHO-K1 KCNQ1, thallium flux FluxOR fluorescence; active compounds read high; B-score at 10 µM; 310,000 compounds, 0.35% hits; AID 2648;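 active = fluorescence ratio B-score, a plate-corrected score, at least three library SD, with initial intensity B-score within 5 SD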
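System: CHO-K1 cells stably expressing KCNQ1 / Medium: assay buffer for compound exposure, DMSO matched across wells / Reagent: thallium- and potassium-containing depolarizing buffer / Compound: one concentration, matched DMSO / Incubation: 20 min compound pretreatment at room temperature / Measured by: kinetic FluxOR fluorescence, 10 s baseline plus 110 s post-stimulus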
KCNK3 inh: human KCNK3 channel inhibition, primary screen; CHO-KCNK3 thallium flux, FluxOR fluorescence; active compounds read low; B-score at 10 µM; 340,000 compounds, 0.84% hits;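 active = B-score under library mean minus 4 SD, starting fluorescence ratio at most library mean plus 5 SD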;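 note: more negative B-score means stronger inhibition of thallium flux through KCNK3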
KCNK9 block conf: confirmation of human KCNK9 potassium channel inhibitors | AID 492992 | 4,900 compounds, 43% hits | shares compounds with KCNK9 block | HEK293 KCNK9 cells, FluxOR thallium flux fluorescence | inhibition, % at 10 µM;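 active = thallium signal inhibited by more than 5 SD of the compound-free buffer control wells, on both duplicate plates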;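 note: 0% = assay buffer control wells without compound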
Kir21 sel: mouse Kir2.1 off-target activity of KCNK9 modulators. shares compounds with KCNK9 block. 4,900 compounds, 4% hits. inhibition, % at 10 µM. Kir2.1 cells, FluxOR thallium flux fluorescence. AID 492993;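 active = thallium signal drop more than 5 SD beyond the mean of the no-compound control wells, seen in both duplicate plates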;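 note: signal is fluorescence rise after thallium addition divided by baseline fluorescence; plate controls were assay buffer only for no effect and full block by chlorpromazine control for full effect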
Target sequence (P35561 whole entry, looked up): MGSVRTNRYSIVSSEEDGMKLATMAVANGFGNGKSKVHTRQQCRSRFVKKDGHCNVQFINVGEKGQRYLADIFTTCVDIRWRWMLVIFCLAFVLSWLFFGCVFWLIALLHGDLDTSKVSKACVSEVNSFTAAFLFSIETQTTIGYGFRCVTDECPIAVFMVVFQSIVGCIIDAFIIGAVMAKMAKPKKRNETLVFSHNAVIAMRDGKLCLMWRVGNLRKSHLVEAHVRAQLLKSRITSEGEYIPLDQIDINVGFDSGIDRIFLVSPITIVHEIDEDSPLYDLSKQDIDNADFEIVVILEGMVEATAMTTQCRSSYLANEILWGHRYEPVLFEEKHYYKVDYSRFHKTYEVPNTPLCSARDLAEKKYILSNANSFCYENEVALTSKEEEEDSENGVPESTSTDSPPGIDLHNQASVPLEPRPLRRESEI
HEK293 Tl ctr: non-induced cell nonspecific activity of KCNK9 modulators; shares compounds with KCNK9 block; non-induced KCNK9-HEK293, FluxOR thallium flux; inhibition, % at 10 µM; 4,900 compounds, 40% hits; AID 492997;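 active = thallium signal drop beyond 5 SD of the untreated control mean, on both duplicate plates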;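 note: plate controls were buffer only IC0 wells for no effect and SID17386958 at its maximal inhibitory level for full effect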
Numbers without * were called inactive; i = inactive; nt = not tested or not shown.

SMILES	KCNK9 block	KCNQ1 block	hERG rescue	KCNQ1 pot	KCNK3 inh	KCNK9 block conf	Kir21 sel	HEK293 Tl ctr
Cc1cc(=O)oc2cc(OC(C)C)ccc12	i	i	-12.9	i	i	nt	nt	nt
COc1ccc(C(=O)Oc2ccc3ccc(=O)oc3c2)cc1	-13.3*	i	-2.9	i	i	64.0%*	i	27.0%*
CCOC(=O)Cn1c(=NC(=O)CSC(C)=O)sc2ccccc21	-8.17*	i	-12.2	i	i	48.5%*	i	40.0%*
COc1ccc(-c2cc(=Nc3ccc(C)cc3)c3ccccc3o2)cc1	i	i	-9.0	i	i	nt	nt	nt
COc1ccc2oc(C(=O)N(C)CCOc3ccc(Cl)cc3)c(C)c2c1	i	i	-6.9	i	i	i	i	i
CCn1cc(C(=O)NCC(OC)OC)c(=O)c2cc(S(=O)(=O)N3CCCC3)ccc21	i	i	-3.0	i	i	nt	nt	nt
Cc1ccc(OCC(O)Cn2c3ccccc3c3ccccc32)cc1 (stereo unspecified)	i	i	-5.0	i	i	nt	nt	nt
COc1cccc(/C=N/NC(=O)c2nc(-c3ccccc3)cc(-c3ccccc3)n2)c1	-8.54*	i	-20.2	i	i	34.0%*	i	i
Cc1cccc(CSCCNC(=O)c2ccc(N(C)S(=O)(=O)c3ccccc3)cc2)c1	i	7*	-3.0	i	i	i	i	i
CCCCNC(=O)c1onc(CSc2ccc(Cl)cc2)c1C(=O)NCCCC	i	i	-4.6	i	i	nt	nt	nt
COC(=O)c1cc2occc2n1Cc1ccc(Cl)cc1	i	i	-15.1	i	i	nt	nt	nt
CCOC(=O)c1c(NC(=O)c2ccco2)sc2c1CCCCC2	i	i	2.5	i	i	nt	nt	nt
CCCCn1c(-c2csc(CCC)c2)n[nH]c1=S	i	i	-0.2	i	i	i	i	i
COc1ccc(NC(=O)CCSc2ccc(C)cc2)cc1S(=O)(=O)Nc1ccccc1Cl	i	i	-5.9	i	i	i	i	i
COc1ccccc1/C=C(/C(=O)OCC(=O)Nc1ccccc1C(C)C)c1ccccc1	-9.49*	i	-5.3	i	i	51.0%*	i	39.0%*
CC(C)C(=O)Nc1cccc(C(=O)NCCc2ccc(S(N)(=O)=O)cc2)c1	i	i	-10.1	i	i	nt	nt	nt
Cc1cccn2c(NCc3ccc4c(c3)OCO4)c(-c3ccc(O)cc3)nc12	i	i	-5.3	i	i	nt	nt	nt
CC1(C)Cc2c(cnn2-c2ccc(F)cc2)C(NC(=O)CCc2ccncc2)C1 (stereo unspecified)	i	i	-11.6	i	i	nt	nt	nt
CN(C/C=C/C#CC(C)(C)C)Cc1cccc2ccccc12	i	i	-8.6	i	i	i	i	i
Cc1nn(-c2ccccc2)c2c1C(c1ccccc1)C(C#N)=C(N)O2 (stereo unspecified)	i	i	-10.4	i	i	nt	nt	nt
CCc1ccc(CN2CCC(n3nccc3NC(=O)c3cccc(F)c3)CC2)cc1	i	i	-10.2	i	i	nt	nt	nt
C=CCc1ccc(OCc2ccc(C(=O)Nc3ccc(NC(C)=O)cc3)o2)c(OC)c1	i	i	-5.0	i	i	nt	nt	nt
C[C@H](CO)N1C[C@H](C)[C@@H](CN(C)C(=O)Nc2ccc3c(c2)OCO3)Oc2c(NS(=O)(=O)c3ccc(F)cc3)cccc2C1=O	nt	nt	nt	nt	i	nt	nt	nt
S=C(NCCCN1CCOCC1)Nc1ccc(Cl)c(Cl)c1	i	i	-9.1	i	i	nt	nt	nt
CCCOC(=O)c1ccc(NC(=O)Cc2cccs2)cc1	i	i	-8.8	i	i	nt	nt	nt
CC1Cc2ccccc2N1C(=O)CO/N=C/c1ccccc1OC(F)F (stereo unspecified)	i	i	-8.9	i	i	i	i	i
C[C@]12C(=O)N(c3ccc(F)cc3)C(=O)N1[C@H]1c3ccccc3OC[C@@H]1[C@H]2c1ccccc1	nt	nt	nt	nt	i	nt	nt	nt
